ChEMBL document CHEMBL1132658, “Second-generation peptidomimetic inhibitors of protein farnesyltransferase demonstrating improved cellular potency and significant in vivo efficacy” (J Med Chem, 1999)

Tests used:
[1] = biological target: Protein farnesyltransferase (Bos taurus, UniProt P29702+P49355); assay: In vitro inhibition of farnesyltransferase purified from bovine brain using scintillation proximity assay
NIH3T3 = assay: In Vitro inhibition of Ha-Ras procession by using subconfluent NIH3T3 ras-transformed cells; assay type: functional; settings: Mus musculus, read-out: ED50 (the source's name)
[2] = Portal vein area under the curve after intraduodenal administration; set-up: concentration or dose not given beside the values
[3] = Biological half-life in the rat; assay type: ADME, organism-based; settings: in vivo
Summary of the method: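 Half-life determined after intravenous dosing in rats.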

[4] = Area under the curve during systemic administration; assay type: ADME; set-up: concentration or dose not given beside the values; settings: other: systemic administration

IC50 [1] [nM]	AUC [2] [ng·h/mL]	half-life [3] [min]	AUC [4] [ng·h/mL]	SMILES	EC50 (NIH3T3) [nM]
0.2	2400	67.8	300	CSCC[C@H](NC(=O)c1ccc(CN(Cc2cc(F)cc(F)c2)Cc2cncs2)cc1-c1ccccc1C)C(=O)O	500
0.4	14300	114	10800	CSCC[C@H](NC(=O)c1ccc(CN(Cc2cc(F)cc(F)c2)c2ccccc2)cc1-c1ccccc1C)C(=O)O	1000
29	–	–	–	CSCC[C@H](NC(=O)c1cc(CC(C)C)c(COc2cccnc2)cc1-c1ccccc1C)C(=O)O	> 10000
0.1	2400	< 24	400	CSCC[C@H](NC(=O)c1ccc(CN(Cc2ccccc2)c2cncc(F)c2)cc1-c1ccccc1C)C(=O)O	30
7	–	–	–	CSCC[C@H](NC(=O)c1ccc(CN(Cc2ccccc2)Cc2nccs2)cc1-c1ccccc1C)C(=O)O	> 1000
–	–	–	–	CSCC[C@H](NC(=O)c1ccc(COc2cccnc2)cc1-c1ccccc1C)C(=O)O	400
39	–	–	–	CSCC[C@H](NC(=O)c1ccc(CN(C(=O)Cc2ccccc2)c2cccnc2)cc1-c1ccccc1C)C(=O)O	> 1000
1	–	–	–	CSCC[C@H](NC(=O)c1cc(Cc2ccccc2)c(COc2cccnc2)cc1-c1ccccc1C)C(=O)O	> 1000
0.4	–	–	–	CSCC[C@H](NC(=O)c1ccc(CNc2cccnc2)cc1-c1ccccc1C)C(=O)O	3000
0.4	10400	30	20	CSCC[C@H](NC(=O)c1ccc(CN(Cc2ccccc2)c2cncnc2)cc1-c1ccccc1C)C(=O)O	90
0.8	1800	< 24	900	CSCC[C@H](NC(=O)c1ccc(CN(Cc2ccccc2)c2cnccn2)cc1-c1ccccc1C)C(=O)O	50
1.4	3560	60	140	CSCC[C@H](NC(=O)c1ccc(CN(Cc2cc(F)cc(F)c2)c2cccnc2)cc1-c1ccccc1C)C(=O)O	50
1.4	1900	48	600	CSCC[C@H](NC(=O)c1ccc(CN(Cc2ccccc2)c2ccccc2)cc1-c1ccccc1C)C(=O)O	400
370	–	–	–	CSCC[C@H](NC(=O)c1cc(-c2ccc(C)cc2)c(COc2cccnc2)cc1-c1ccccc1C)C(=O)O	–
7	–	–	–	CSCC[C@H](NC(=O)c1ccc(CN(c2cccnc2)S(=O)(=O)c2ccccc2)cc1-c1ccccc1C)C(=O)O	–
11	–	–	–	CCCCc1cc(C(=O)N[C@@H](CCSC)C(=O)O)c(-c2ccccc2C)cc1COc1cccnc1	–
12	–	–	–	CSCC[C@H](NC(=O)c1cc(CC2CCCCC2)c(COc2cccnc2)cc1-c1ccccc1C)C(=O)O	1000
95	–	–	–	CSCC[C@H](NC(=O)c1cc(-c2cc(Cl)cc(Cl)c2)c(COc2cccnc2)cc1-c1ccccc1C)C(=O)O	–
11	–	–	–	CCc1cc(C(=O)N[C@@H](CCSC)C(=O)O)c(-c2ccccc2C)cc1COc1cccnc1	< 10000
0.4	3200	< 24	1600	CSCC[C@H](NC(=O)c1ccc(CN(Cc2ccccc2)Cc2cncs2)cc1-c1ccccc1C)C(=O)O	300
0.1	3000	49.8	500	CSCC[C@H](NC(=O)c1ccc(CN(Cc2ccccc2)c2cccnc2)cc1-c1ccccc1C)C(=O)O	13
2	–	–	–	CCCCCc1cc(C(=O)N[C@@H](CCSC)C(=O)O)c(-c2ccccc2C)cc1COc1cccnc1	1000
16	–	–	–	CSCC[C@H](NC(=O)c1ccc(CN(Cc2ccccc2)Cc2cscn2)cc1-c1ccccc1C)C(=O)O	> 1000
510	–	–	–	CSCC[C@H](NC(=O)c1cc(-c2cccs2)c(COc2cccnc2)cc1-c1ccccc1C)C(=O)O	–
0.5	–	–	–	CSCC[C@H](NC(=O)c1cc(CCc2ccccc2)c(COc2cccnc2)cc1-c1ccccc1C)C(=O)O	1000
0.1	1000	< 24	100	CSCC[C@H](NC(=O)c1ccc(CN(CC2CCCCC2)c2cccnc2)cc1-c1ccccc1C)C(=O)O	10
53	–	–	–	CSCC[C@H](NC(=O)c1ccc(CN(C(=O)c2ccccc2)c2cccnc2)cc1-c1ccccc1C)C(=O)O	> 1000
